We go through 34 compounds from ChEMBL document CHEMBL1128354, “Fluorenylalkanoic and benzoic acids as novel inhibitors of cell adhesion processes in leukocytes” (J Med Chem, 1995).

The species entered for data set [1] is Homo sapiens. As to the kind of experiment: In vitro ability to inhibit the adhesion of neutrophil activated by tumor necrosis factor (alpha-TNF) to serum-coated plastic wells. Format: functional, organism-based. An outline of the steps: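 Human blood PMN, isolated and RBC-lysed, at 4×10^6/mL were preincubated with compound (from 100× DMSO stocks) for 10 min at 37 °C in wells coated with 10% pooled human serum. TNF-α was then added to 0.6 nM and adherence run for 20 min. Adherent cells quantitated by BCA protein assay. Seven dilutions in duplicate gave IC50, averaged over at least three experiments ± SEM.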

Data set [2] is described as follows: In vitro ability to inhibit adherence of activated polymorphonuclear granulocytes to endothelial cells using IFN gamma-(HUVEC) assay was determined. To be noted: Homo sapiens.
The species named for data set [3] is Homo sapiens. The experiment in a line: In vitro ability to inhibit the adhesion of neutrophil activated by platelet activating factor (PAF) to serum-coated plastic wells was determined. Format: functional. In outline:
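Human blood PMN, isolated and RBC-lysed, at 4×10^6/mL were preincubated with compound (from 100× DMSO stocks) for 10 min at 37 °C in wells coated with 10% pooled human serum. PAF was then added to 1 μM and adherence run for 10 min. Adherent cells quantitated by BCA protein assay. Seven dilutions in duplicate gave IC50, averaged over at least three experiments ± SEM.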

The nature of data set [4]: LD50 value for endothelial cells was determined. It is filed as ADME, cell-based, Endothelial cell. To be noted: human, read-out: LD50 (the source's name). An outline of the steps: (§1)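 Viability read-out for LD50: human PMN (isolated from heparinised blood of unmedicated volunteers) or endothelial cell suspension in phenol red-free medium, with compound, incubated in serum-coated wells for 30 min at 37 °C. Calcein AM (added as 2 μM solution in HBSS++) for a further 30 min. Fluorescence read at ex/em 485/535 nm from live-cell esterase cleavage.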

Data set [5] is described as follows: (§2) LD50 value for polymorphonuclear granulocytes was determined. It is filed as ADME. To be noted: human, read-out: LD50 (the source's name). An outline of the steps:
as §1

Data set [6] is described as follows: as §2. It is filed as functional. The note with it: Homo sapiens; read-out: LD50 (the source's name). An outline of the steps: as §1

SMILES strings stand for the structures. Some results are limits rather than exact numbers.

In data set [1], `CC(C)C[C@H](NC(=O)OCC1c2ccccc2-c2ccccc21)C(=O)O` gave an IC50 of 78 µM.
Same read-out and setting: the figure for `O=C(Nc1ccccc1C(=O)O)OC1c2ccccc2-c2ccccc21` is 19 µM.
The same measure, in the same setting: the figure for `O=C(O)c1ccc(OCCCCC2c3cc(Cl)ccc3-c3ccc(Cl)cc32)cc1` is 8.1 µM; for `O=C(O)c1ccc(CC2c3cc(Cl)ccc3-c3ccc(Cl)cc32)cc1` it is 29.1 µM; for `O=C(O)CCCC1c2ccccc2-c2ccccc21` it is 97 µM.
The compound `O=C(O)C1c2ccccc2-c2ccccc21` showed a half-maximal inhibitory concentration (IC50) in data set [1] above 200 µM.
The same measure, in the same setting: the figure for `O=C(O)c1cccc(OCCCC2c3ccccc3-c3ccccc32)c1` is 13.8 µM.
The same measure, in the same setting: the figure for `O=C(O)c1cccc(OCCCCCC2c3ccccc3-c3ccccc32)c1` is 5.23 µM.
In the case of `O=C(O)c1ccc(CC2c3ccccc3-c3ccccc32)cc1`, the results for the half-maximal inhibitory concentration (IC50) in data set [2], in data set [3] and in data set [1] were 91.2 µM, 17.8 µM and 27.6 µM, respectively. For the same compound, the CC50 in data set [4] was above 1000 µM; in data set [5] it was 306 µM.
Take `CC(C)(C)c1ccc2c(c1)C(Cc1ccc(C(=O)O)cc1)c1cc(C(C)(C)C)ccc1-2`: the IC50 in data set [1] is above 200 µM.
For the compound `O=C(N[C@@H](Cc1ccccc1)C(=O)O)OCC1c2ccccc2-c2ccccc21`, in data set [1], the half-inhibitory concentration (IC50) is 58 µM.
`O=C(O)c1ccccc1OCCC1c2ccccc2-c2ccccc21`: the concentration for half-maximal inhibition (IC50) in data set [1] amounted to 73.3 µM.
On the same count and under the same terms, the figure for `O=C(O)CCCCC1c2ccccc2-c2ccccc21` is 87 µM.
For `Cc1ccc2c(c1)C(COC(=O)N[C@@H](CC(C)C)C(=O)O)c1cc(C)ccc1-2`, the half-maximal inhibitory concentration (IC50) is 117 µM in data set [2], 31.7 µM in data set [3] and 41.7 µM in data set [1]. Besides, the values for the CC50 in data set [4] and in data set [5] were 354 µM and 343 µM, respectively.
For `O=C(O)c1ccccc1OCCCCCC1c2ccccc2-c2ccccc21`, in data set [1], the midpoint of inhibition, the IC50, lay at 15.8 µM. That is a double-digit micromolar value.
For `O=C(O)c1ccc(OCCCCC2c3ccccc3-c3ccccc32)cc1`, the concentration for half-maximal inhibition (IC50) amounted to 19.8 µM in data set [2], 5.2 µM in data set [3] and 7.53 µM in data set [1]. The CC50 is above 1000 µM in data set [4] and 113 µM in data set [5].
In the case of `O=C(O)CCCCCCCCCC1c2ccccc2-c2ccccc21`, the half-inhibitory concentration (IC50) in data set [1] stood at 11.6 µM. This lies in the double-digit micromolar range.
Turning to `O=C(Nc1ccc(C(=O)O)cc1)OCCC1c2ccccc2-c2ccccc21`, in data set [1], inhibition was half-maximal at 30 µM (IC50).
As for `O=C(O)c1cccc(OCCC2c3ccccc3-c3ccccc32)c1`, in data set [1], half-maximal inhibition (IC50) required 31 µM.
For the compound `O=C(O)c1ccc(OCCCCCC2c3ccccc3-c3ccccc32)cc1`, the IC50 in data set [2] was determined as 48.2 µM; in data set [3], 11.7 µM; in data set [1], 7.13 µM. Besides, the values for the CC50 in data set [4] and in data set [5] were above 1000 µM and 295 µM, respectively.
Regarding `O=C(O)c1cccc(OCCCCC2c3ccccc3-c3ccccc32)c1`, in data set [1], half-maximal inhibition (IC50) required 6.6 µM.
On to `O=C(O)c1ccc(OCCCC2c3ccccc3-c3ccccc32)cc1`, for which the figures for the 50% inhibitory concentration (IC50) in data set [2], in data set [3] and in data set [1] were 23.2 µM, 36.4 µM and 15.6 µM, respectively. The CC50 in data set [4] was above 1000 µM; in data set [5] it was 281 µM.
In data set [1], `O=C(O)CCCCCC1c2ccccc2-c2ccccc21` displayed a half-maximal inhibitory concentration (IC50) of 55.2 µM. This lies in the double-digit micromolar range.
On the same count and under the same terms, the value for `O=C(O)CCC1c2ccccc2-c2ccccc21` was above 200 µM; that for `O=C(O)CC1c2ccccc2-c2ccccc21` was above 200 µM; that for `O=C(O)CCCCCCCC1c2ccccc2-c2ccccc21` was 32.2 µM.
Turning to `O=C(Nc1ccc(C(=O)O)cc1)OCCC1c2cc(Cl)ccc2-c2ccc(Cl)cc21`, the IC50 in data set [2] was 26.1 µM; in data set [3], 17.8 µM; in data set [1] it was 9.8 µM. Moreover, the CC50 in data set [4] turned out to be 82.3 µM; in data set [6], 62.5 µM.
Compound `CC(C)(C)c1ccc2c(c1)C(CCCCOc1ccc(C(=O)O)cc1)c1cc(C(C)(C)C)ccc1-2` returned a half-inhibitory concentration (IC50) in data set [1] of 8 µM.
The same measure, in the same setting: the figure for `O=C(Nc1ccc(C(=O)O)cc1)OCC1c2ccccc2-c2ccccc21` is above 500 µM; for `O=C(O)c1ccccc1OCCCC1c2ccccc2-c2ccccc21` it is 55.4 µM.
The same measure, in the same setting: the value for `O=C(O)c1ccc(C2c3ccccc3-c3ccccc32)cc1` was 81.6 µM.
Consider `O=C(O)C(CCCCC1c2ccccc2-c2ccccc21)Cc1ccccc1` (stereo unspecified), for which the half-inhibitory concentration (IC50) came out at 10.2 µM in data set [2] and 6 µM in data set [1]. Besides, the CC50 in data set [4] is 72 µM; in data set [5] it was 79 µM.
Take `O=C(Nc1ccc(C(=O)O)cc1)OC1c2ccccc2-c2ccccc21`: the IC50 in data set [1] is 30 µM.
As to `O=C(O)c1ccc(OCCC2c3ccccc3-c3ccccc32)cc1`, in data set [1], the midpoint of inhibition, the IC50, lay at 14 µM.
